Source: paper PMC5771089 (Theranostics, 2018)

Key:
[1] = molecular target: biotinylated BSA (serum albumin) (Bos taurus, UniProt P02769); experiment: Kinetic binding assay by biolayer interferometry; set-up: species or system bovine
In short: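 Biolayer interferometry on streptavidin biosensors. Steps: PBS baseline 60 s; biotin-BSA load (1 µg/mL) 600 s; PBS 60 s; biocytin quench (1 µg/mL) 180 s; PBS 60 s; test compound association 600 s; dissociation 600 s. Nonspecific signal subtracted, taken from BSA-loaded sensor in buffer alone and blank sensor with analyte.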

[2] = system: HCT116/SSTR2 tumor xenografts; experiment: In vivo PET in HCT116/SSTR2 xenografts; set-up: species or system mouse
[3] = system: HCT116/SSTR2 (SSTR2+) and HCT116 (SSTR2-) cells; experiment: Cell uptake/internalization; type: cell-based, human
In short: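 HCT116/SSTR2 (transfected) and parental HCT116 cells grown in McCoy's 5A with 10% FBS at 37 °C, 5% CO2. 10^5 cells/well plated 24 h ahead, PBS-washed, then given 18.5 KBq/well 86Y-labelled tracer in 0.5 mL medium with 1% (w/v) HSA. At each time point: PBS wash, then 0.1 M NaOH lysis. For internalized fraction, surface tracer stripped first with 1 min glycine 50 mM/NaCl 100 mM, pH 2.8. Gamma-counted as % of added activity; triplicates; blocking at 24 h.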

Chain of biotinylated BSA (serum albumin) (P02769 25-607): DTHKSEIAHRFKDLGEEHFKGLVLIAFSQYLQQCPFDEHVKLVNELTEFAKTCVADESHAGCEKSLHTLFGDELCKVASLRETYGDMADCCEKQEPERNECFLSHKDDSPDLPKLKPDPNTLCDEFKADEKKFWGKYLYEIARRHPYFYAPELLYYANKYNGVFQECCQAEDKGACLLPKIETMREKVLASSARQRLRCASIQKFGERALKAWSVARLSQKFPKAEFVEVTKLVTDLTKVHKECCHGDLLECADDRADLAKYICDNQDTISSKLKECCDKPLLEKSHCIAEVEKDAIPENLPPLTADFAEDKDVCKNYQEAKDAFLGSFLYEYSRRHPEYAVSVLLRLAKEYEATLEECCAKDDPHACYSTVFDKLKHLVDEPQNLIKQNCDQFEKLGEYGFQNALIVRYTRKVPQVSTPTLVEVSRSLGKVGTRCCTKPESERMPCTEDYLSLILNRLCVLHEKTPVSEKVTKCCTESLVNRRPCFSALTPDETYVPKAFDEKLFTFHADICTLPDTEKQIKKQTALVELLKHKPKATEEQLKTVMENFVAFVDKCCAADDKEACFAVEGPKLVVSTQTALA

Compound	Kd [1] [µM]	Amount retained in the blood compared to ^86Y-TATE ([2]; 1 h p.i., PET quantification) [fold]	Tumor exposure to the radioisotope (AUC) compared to ^86Y-TATE ([2]; AUC of tumor radioactivity over time, non-decay corrected data)	Increase of half-life in the blood compared to ^86Y-TATE ([2]; PET quantification, i.v. 0.92 MBq (4 nmol)) [fold]	Cell uptake (percent of added radioactivity) ([3]; HCT116/SSTR2 cells, 24 h, 18.5 KBq/well, medium with 1% (w/v) HSA, triplicate) [%]	Uptake/internalization in SSTR2 positive vs SSTR2 negative cells ([3]; HCT116/SSTR2 vs HCT116, 1% HSA, p < 0.001)
Cc1cc(-c2ccc(NC(=O)[C@H](CCCCNC(=O)CCN3C(=O)CC(SCC(=O)N[C@H](Cc4ccccc4)C(=O)N[C@H]4CSSC[C@@H](C(=O)N[C@H](C(=O)O)[C@@H](C)O)NC(=O)[C@H]([C@@H](C)O)NC(=O)[C@H](CCCCN)NC(=O)[C@@H](Cc5c[nH]c6ccccc56)NC(=O)[C@H](Cc5ccc(O)cc5)NC4=O)C3=O)NC(=O)CN3CCN(CC(=O)O)CCN(CC(=O)O)CCN(CC(=O)O)CC3)c(C)c2)ccc1N=Nc1ccc2c(S(=O)(=O)O)cc(S(=O)(=O)O)c(N)c2c1O (stereo partly drawn) [EB-TATE]	4.8					
Cc1cc(-c2ccc(NC(=O)[C@H](CCCCNC(=O)CCN3C(=O)CC(SCC(=O)N[C@H](Cc4ccccc4)C(=O)N[C@H]4CSSC[C@@H](C(=O)N[C@H](C(=O)O)[C@@H](C)O)NC(=O)[C@H]([C@@H](C)O)NC(=O)[C@H](CCCCN)NC(=O)[C@@H](Cc5c[nH]c6ccccc56)NC(=O)[C@H](Cc5ccc(O)cc5)NC4=O)C3=O)NC(=O)CN3CCN(CC(=O)O)CCN(CC(=O)O)CCN(CC(=O)O)CC3)c(C)c2)ccc1N=Nc1ccc2c(S(=O)(=O)O)cc(S(=O)(=O)O)c(N)c2c1O (stereo partly drawn) [^86Y-EB-TATE, metal not drawn]		4	approximately 6 fold	2	12.05±0.67	significantly higher
